For one data set, the system named is p53 in U2OS cells. Format: cell-based, human. Conditions: U2OS co-transfected with p53 and Hdm2; 8 h; 50 µM ALLN or 3–15 µM 5.
For data set [1], the system named is p53 and Hdm2 in RPE cells. The data set is described as follows: Cellular p53 and Hdm2 levels in RPE cells by immunoblotting. Conditions: for effect on cellular p53 and Hdm2 levels: 1–10 µM, immunoblotting; for effect on cellular p53 and Hdm2 levels / concentration exhibiting greatest increase in p53 and Hdm2: 8 h; for concentration exhibiting greatest increase in p53 and Hdm2: similar to 50 µM ALLN. On the technique in general: Immunoblotting shows a protein as a band on a membrane.

The target of data set [2] is T1, Hdm2 (Homo sapiens, UniProt Q00987). The data set is described as follows: Hdm2 electrochemiluminescence assay. Format: biochemical. Conditions: for activity in Hdm2 assay: isolated from Hdm2-inhibitory fractions.
Data set [3] is described as follows: Stability of the compound observed while conducting experiments. Format: physicochemical.
In data set [4] the test system is Hdm2 in p53^−/−mdm2^−/− mouse embryo fibroblasts. Format: cell-based. To be noted: 10 µM, 8 h; Hdm2 under p53-independent CMV promoter.
For data set [5], the system named is p53 in HCT116 colon carcinoma cells. Put plainly: ALLN-induced ubiquitylated p53 in HCT116 cells expressing wild-type p53. Format: cell-based, human. To be noted: treatment with both 5 and ALLN; data not shown.
The next data set has as its system RPE cells. Put plainly: Cell death by trypan blue exclusion, parental RPE cells. It is filed as cell-based, human. Conditions: 3–25 µM, 17 h.
The subject of a further data set is A9 cells. The data set is described as follows: Cell death by trypan blue exclusion, p53-deficient MEFs. Format: cell-based, mouse. To be noted: 5–20 µM, 20 h.
In data set [6] the test system is C8 cells. The data set is described as follows: Cell death by trypan blue exclusion, wild-type p53 MEFs. It is filed as cell-based, mouse. To be noted: 5–20 µM, 20 h.
For a further data set, the system named is RPE-E1A cells. The data set is described as follows: Cell death by trypan blue exclusion, RPE-E1A cells. Conditions: 3–25 µM, 17 h. Format: cell-based, human.
Data set [7] concerns HCT116-p53^+ and HCT116-p53^− cells. Put plainly: Killing of HCT116-p53+ compared to HCT116-p53- cells. Conditions: HCT116-p53+ vs HCT116-p53−; data not shown. Format: cell-based, human.
Data set [8] has as its system C8 cells. Put plainly: PARP cleavage by immunoblotting, C8 cells. Format: cell-based, mouse. Conditions: 5–20 µM, 14 h.
In data set [9] the test system is U2OS-pG13 cells (p53-responsive luciferase reporter). Put plainly: p53-responsive luciferase reporter assay in U2OS-pG13 cells. Conditions: 1–10 µM, 22 h. It is filed as cell-based, human. In short, it runs like this: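 U2OS-pG13 cells carry endogenous wild-type p53 and a stably expressed p53-responsive luciferase reporter (pG13). They were incubated for 22 h with test compound at 1–10 µM, with adriamycin at 1 µg/ml as reference. Cells were lysed in reporter lysis buffer and spun at 14,000 g for 20 min. Supernatant luciferase was read as RLU. Values are mean and standard deviation of three independent experiments.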
(In a reporter assay the amount or activity of a reporter protein is the signal.)

For data set [10], the target named is T1, Hdm2. To be noted: cited from earlier work.

Entries after “also recorded” stand apart in the source; their conditions may differ. Where a SMILES comes first, the peptide text is derived from it. [ ]: non-standard residue; d: D form. Nle = CCCC[C@H](N)C(=O)O

T1 sequence (Q00987 whole entry): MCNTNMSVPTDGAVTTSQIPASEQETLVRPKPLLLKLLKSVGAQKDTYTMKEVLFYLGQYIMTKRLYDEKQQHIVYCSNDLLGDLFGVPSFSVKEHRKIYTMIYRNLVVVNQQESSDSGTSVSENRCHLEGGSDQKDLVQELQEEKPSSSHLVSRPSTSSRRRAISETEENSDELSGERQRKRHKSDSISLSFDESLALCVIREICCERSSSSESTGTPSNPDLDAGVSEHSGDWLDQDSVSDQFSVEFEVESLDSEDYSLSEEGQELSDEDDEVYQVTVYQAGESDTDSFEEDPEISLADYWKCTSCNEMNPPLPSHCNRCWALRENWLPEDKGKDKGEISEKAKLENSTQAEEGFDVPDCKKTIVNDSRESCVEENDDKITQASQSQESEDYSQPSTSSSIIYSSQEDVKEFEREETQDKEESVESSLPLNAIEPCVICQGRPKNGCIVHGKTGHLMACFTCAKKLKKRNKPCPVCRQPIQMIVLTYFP

On to `CCCC[C@@H](C=O)NC(=O)[C@H](CC(C)C)NC(=O)[C@H](CC(C)C)NC(C)=O` [ALLN, N-acetyl-leucyl-leucyl-norleucinal, reference compound] (Ac-Leu-Leu-[Nle]-aldehyde), for which, in the data set with p53 in U2OS cells, the “effect on p53 degradation / p53 level” value is “accumulation of p53” and the “ubiquitylated forms of p53” value is “higher molecular weight forms of the protein indicative of ubiquitylation”.

For the compound `COc1cc(CCN(C)C)c2c(c1O)SSSSS2` [Compound 1, Isolissoclinotoxin B], in data set [1] (RPE cells, at 1 µM), the “effect on p53 levels” value is given as “did not increase p53 levels”. Moreover, the “toxicity to RPE cells” value in data set [1] (at 10 µM) is “toxic”.

As to `COc1cc(CCN)c2c(c1OC)SSSSS2` [Compound 2, varacin], the “effect on cellular p53 and Hdm2 levels” value in data set [1] (RPE cells) was “no discernable cellular effects”. At Hdm2 [2], the “activity in Hdm2 assay” value was “very little activity”.

Consider `COc1c(C)c(CCN(C)C)c2c(c1OC)SSSSS2` [Compound 3, N,N-dimethyl-5-methylvaracin], for which the “effect on cellular p53 and Hdm2 levels” value in [1] (RPE cells) is recorded as “no discernable cellular effects”. Besides, the “activity in Hdm2 assay” value on Hdm2 [2] is given as “very little activity”.

With `CSC1=C(CCN)c2nc3ccccc3c3ccnc(c23)C1=O` [Compound 4, Diplamine B], the “stability” value in [3] is “fairly unstable and degraded over time”. Besides, the “effect on cellular Hdm2” value in data set [4] is listed as “increased Hdm2; also recorded: stabilized Hdm2 in MEFs”. In addition, in [1] (RPE cells), the “effect on cellular p53 and Hdm2 levels” value is “increased p53 and Hdm2 in cells in a dose-dependent manner”; the “concentration exhibiting greatest increase in p53 and Hdm2” value is 10 µM.

The IC50 is the concentration that gives 50% inhibition. A higher IC50 goes with lower potency. On to `NCCc1c2c(c3nccc4c3c1Nc1ccccc1-4)OCS2` [Compound 5, Lissoclinidine B], for which, in [5], the “effect on ALLN-induced ubiquitylated p53” value is reported as “prevented the accumulation of ALLN-induced ubiquitylated p53”. Moreover, the cell death entry is on record as “no effect” with RPE cells, “relatively resistant” in the data set with A9 cells, “marked increase in cell death; also recorded: selectively kills cells expressing wild-type p53” in the data set with C8 cells [6] and “clear dose-dependent increase in cell death; also recorded: selectively kills transformed cells” with RPE-E1A cells. Moreover, in the data set on p53 in U2OS cells, the “effect on p53 degradation / p53 level” value is recorded as “blocked p53 degradation in a dose-dependent manner; also recorded: inhibits Hdm2-mediated p53 degradation”. Moreover, in the data set with p53 in U2OS cells, the “ubiquitylated forms of p53” value is “absent”. Also, in [4], the “effect on cellular Hdm2” value is “increased Hdm2; also recorded: stabilized Hdm2 in MEFs”. Also, the “effect on cellular p53 and Hdm2 levels” value in [1] (RPE cells) is “increased p53 and Hdm2 in cells in a dose-dependent manner”. Further, in data set [1] (RPE cells), the “concentration exhibiting greatest increase in p53 and Hdm2” value is 10 µM. In addition, at Hdm2 [2], the concentration for half-maximal inhibition (IC50) stood at 98.1 ± 6 µM. For the same compound, the p53-dependent killing result in data set [7] is “p53-dependent killing”. Moreover, the “PARP cleavage (apoptosis)” value with C8 cells [8] was “cleavage of the poly (ADP-ribose) polymerase (PARP) was observed; also recorded: induces apoptosis in C8 cells”. Moreover, the “luciferase activity (p53-dependent transactivation)” value in data set [9] is recorded as “dose-dependent increase in luciferase activity; also recorded: activates p53 transcription”.

For the compound `c1ccc2c3ccn4cc5c(cc4c-3nc2c1)CCCC5` [sempervirine], at Hdm2 [10], the “inhibition of auto-ubiquitylation of Hdm2” value is “inhibits auto-ubiquitylation of Hdm2”.

Source of the values: publication PMC2718708 (Bioorganic & medicinal chemistry, 2008).
